From ChEMBL document CHEMBL1149369, “Isolation, structure elucidation, total synthesis, and evaluation of new natural and synthetic ceramides on human SK-MEL-1 melanoma cells” (J Med Chem, 2006)
pIC50: −log10 of the molar value. Calls of active or inactive are those of the source. No cut-off for these calls is given here.

What was measured:
Format in all cases: functional, cell-based
SK-MEL-1 [1] = assay: Apoptotic activity in human SK-MEL-1 cells measured as induction of DNA fragmentation
Outline: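 SK-MEL-1 cells incubated 6 h or 12 h with 10-30 µM ceramides or untreated. 4 × 10^5 cells lysed in 50 mM Tris-HCl pH 8.0, 10 mM EDTA, 0.5% SDS, RNase A (37 °C, 1 h), then proteinase K (50 °C, 2 h). Phenol-chloroform-isoamyl alcohol extraction; 2% agarose gel in TAE at 40 V, 4 h; ethidium bromide staining, UV visualisation of ladders.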

SK-MEL-1 [2] = assay: Apoptotic activity in human SK-MEL-1 cells measured as procaspase 9 cleavage by Western blot analysis
Outline: (§1)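 Western blot for procaspase-8 and -9 in SK-MEL-1 cells cultured with 10 µM or 30 µM ceramides and harvested at 12 h.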

SK-MEL-1 [3] = assay: Apoptotic activity in human SK-MEL-1 cells measured as induction of poly ADP-ribose polymerase cleavage by Western blot analysis
Outline: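 SK-MEL-1 cells exposed 12 h to 10 µM or 30 µM ceramides; untreated controls. Cells pelleted, washed in ice-cold PBS, lysed; SDS-PAGE and immunoblot with anti-PARP antibody that also detects the 85 kDa cleavage fragment.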

SK-MEL-1 [4] = assay: Apoptotic activity in human SK-MEL-1 cells measured as procaspase 8 cleavage by Western blot analysis; outline: as §1
SK-MEL-1 [5] = assay: Antiproliferative activity against human SK-MEL-1 cells by MTT assay
Outline: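 SK-MEL-1 in RPMI 1640 + 10% heat-inactivated FBS, 37 °C, 5% CO2; resuspended in fresh medium 24 h before treatment. 1 × 10^4 exponentially growing cells exposed 72 h at 37 °C to graded concentrations (10 mM ethanol/dodecane 49:1 stocks; final solvent ≤0.5%, vehicle controls). MTT; OD 570 nm vs control; IC50 by curve fitting; two independent experiments, triplicate determinations.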

Row | pIC50 (SK-MEL-1 [5]) | SMILES | Activity (SK-MEL-1 [1]) | Activity (SK-MEL-1 [2]) | Activity (SK-MEL-1 [3]) | Activity (SK-MEL-1 [4])
1 | 5.25 | CCCCCCCCCCCCCCCCCC[C@@H](OC(C)=O)[C@@H](OC(C)=O)[C@H](COC(C)=O)NC(=O)[C@H](OC(C)=O)[C@@H](CCCCCCCCCCCCCCCCC)OC(C)=O | Dose-dependent effect | Active | Active | Active
2 | 4.99 | CCCCCCCCCCCCCCCCCC[C@@H](OC(C)=O)[C@@H](OC(C)=O)[C@H](COC(C)=O)NC(=O)[C@@H](OC(C)=O)[C@H](CCCCCCCCCCCCCCCCC)OC(C)=O | Dose-dependent effect | Active | Active | Active
3 | 5.15 | CCCCCCCCCCCCCCCCCC[C@@H](OC(C)=O)[C@@H](OC(C)=O)[C@H](COC(C)=O)NC(=O)[C@H](OC(C)=O)[C@H](CCCCCCCCCCCCCCCCC)OC(C)=O | Dose-dependent effect | Active | Active | Active
4 | 5.11 | CCCCCCCCCCCCCCCCCC[C@@H](OC(C)=O)C(=O)N[C@@H](COC(C)=O)[C@H](OC(C)=O)[C@@H](CCCCCCCCCCCCCCCCCC)OC(C)=O | Dose-dependent effect | Active | Active | Active
5 | 5.41 | CCCCCCCCCCCCCCCCCC[C@@H](OC(C)=O)[C@@H](OC(C)=O)[C@H](COC(C)=O)NC(=O)[C@@H](OC(C)=O)[C@@H](CCCCCCCCCCCCCCCCC)OC(C)=O | Dose-dependent effect | Active | Active | Active
